“And” between values parts separate entries of the source, which are not always exact repeats. Identical values can stand only once. “Also recorded” adds a separate entry of the source. Like-named read-outs stand apart in the source and are kept apart here.
How the values were obtained:
HIV-RT = conditions: substituted pyridinones; cited from earlier work
primary mouse neurons [1] = assay: Neuronal toxicity by MAP-2 staining in primary mouse neurons; type: cell-based; conditions: for estimated TC10: primary neurons, discussion; for TC50 (µM) Relative MAP-2 Area / TC50 (µM) Relative MAP-2 intensity: 48 hr, 0.1 to 10,000 nM, ±SD
primary mouse neurons [2] = assay: Calcium imaging in primary mouse neuron cultures; type: cell-based; conditions: 1 µM
Method in brief: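 Primary mouse cortex/hippocampus cultures were seeded at 20,000 cells/cm2 on poly-D-lysine coverslips in Neurobasal Plus/B27 Plus/Glutamax (>95% neurons by day 4). At 14–18 days in vitro, neurons were loaded with Fluo-4 AM (2 µM) in aCSF (NaCl 137, KCl 5.0, CaCl2 2.3, MgCl2 1.3, glucose 20 mM). Average spikes were scored in acute and delayed phases plus a summation average, versus matched controls. Statistics: Brown-Forsythe/Welch ANOVA with Dunnett's T3.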

[3] = cited from earlier work
HIV = conditions: cited from earlier work
[4] = test system: HIV-1 IIIB (A17 variant) virus; assay: microbe, parasite or virus in culture; type: cell-based; conditions: for EC50: Human immunodeficiency virus 1, IIIB, TZM-bl
HIV-1 IIIB virus = assay: Inhibition of wild-type HIV-1; type: cell-based
hERG = hERG (Homo sapiens, UniProt Q12809); conditions: cited from earlier work
[5] = biological target: HIV reverse transcriptase (Human immunodeficiency virus type 1 group M subtype B, UniProt P03366); assay: HIV RT inhibition, fluorescent EnzChek/PicoGreen assay; type: biochemical, HIV-1
TZM-bl cells = assay: Cytotoxicity in TZM-bl cells; type: cell-based
[6] = Cytotoxicity in TZM-bl cells; type: cell-based; conditions: human
Protein binding = type: in vitro ADME
Solubility = type: physicochemical
L100I/K103N HIV mutant = assay: Inhibition of NNRTI-resistant L100I/K103N mutant in TZM-bl cells; type: cell-based, HIV-1; conditions: 0.05–500 nM
[7] = Metabolic stability in human liver microsomes; type: in vitro ADME
Balb/C male mice = assay: In vivo acute toxicity study; conditions: 2000 mg/kg single oral dose, 14 days
Caco-2 cells = assay: Efflux in Caco-2 cells; type: in vitro ADME
[8] = Metabolic stability in mouse liver microsomes; type: in vitro ADME
K103N HIV mutant = assay: Inhibition of NNRTI-resistant K103N mutant in TZM-bl cells; type: cell-based, HIV-1; conditions: 0.05–500 nM
Y181C HIV mutant = assay: Inhibition of NNRTI-resistant Y181C mutant in TZM-bl cells; type: cell-based, HIV-1; conditions: 0.05–500 nM
[9] = Single-dose pharmacokinetics in mice; conditions: mouse
Balb/C mice = assay: In vivo subacute toxicity study; conditions: 30 days
[10] = Human immunodeficiency virus 1, IIIB, TZM-bl, read-out: WT EC50 (nM)

Chain of hERG (Q12809 whole entry): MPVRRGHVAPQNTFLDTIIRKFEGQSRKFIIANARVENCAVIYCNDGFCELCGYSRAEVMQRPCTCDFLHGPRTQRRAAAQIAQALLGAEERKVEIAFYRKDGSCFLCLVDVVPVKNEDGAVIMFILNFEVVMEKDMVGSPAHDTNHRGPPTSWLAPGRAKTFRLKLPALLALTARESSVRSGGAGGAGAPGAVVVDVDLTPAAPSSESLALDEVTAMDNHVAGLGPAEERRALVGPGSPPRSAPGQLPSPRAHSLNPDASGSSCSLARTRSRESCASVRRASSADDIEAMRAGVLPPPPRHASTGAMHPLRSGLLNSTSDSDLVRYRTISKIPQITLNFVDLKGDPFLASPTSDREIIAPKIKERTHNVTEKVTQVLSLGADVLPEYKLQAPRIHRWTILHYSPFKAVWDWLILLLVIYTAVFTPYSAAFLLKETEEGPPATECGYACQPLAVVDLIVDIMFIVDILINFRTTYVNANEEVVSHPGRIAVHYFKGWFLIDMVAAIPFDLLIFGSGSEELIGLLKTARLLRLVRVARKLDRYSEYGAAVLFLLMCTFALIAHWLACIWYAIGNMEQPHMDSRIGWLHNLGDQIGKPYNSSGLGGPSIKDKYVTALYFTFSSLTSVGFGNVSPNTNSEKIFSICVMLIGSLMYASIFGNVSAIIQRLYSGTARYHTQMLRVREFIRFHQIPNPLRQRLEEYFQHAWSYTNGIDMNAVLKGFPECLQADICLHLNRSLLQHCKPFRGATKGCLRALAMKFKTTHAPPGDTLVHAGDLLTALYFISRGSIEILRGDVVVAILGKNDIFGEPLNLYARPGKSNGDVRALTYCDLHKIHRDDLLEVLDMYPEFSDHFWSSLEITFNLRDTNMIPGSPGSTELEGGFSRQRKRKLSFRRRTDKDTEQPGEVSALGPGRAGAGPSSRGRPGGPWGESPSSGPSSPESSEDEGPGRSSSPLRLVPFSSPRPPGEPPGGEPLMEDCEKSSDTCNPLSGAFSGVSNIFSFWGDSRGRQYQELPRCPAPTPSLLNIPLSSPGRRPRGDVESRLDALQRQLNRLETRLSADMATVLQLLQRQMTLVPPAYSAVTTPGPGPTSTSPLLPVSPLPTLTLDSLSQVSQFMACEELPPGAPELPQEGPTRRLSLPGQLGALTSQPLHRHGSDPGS

Cn1c(Cn2ccc(C(F)(F)F)c(Oc3cc(Cl)cc(C#N)c3)c2=O)n[nH]c1=O [Doravirine, doravirine]
IC50 (HIV-RT): 11 nM

O=C1Nc2ccc(Cl)cc2[C@@](C#CC2CC2)(C(F)(F)F)O1 [EFV, efavirenz]
estimated TC10 (primary mouse neurons [1]): 70 nM | calcium accumulation, delayed phase (in words) (primary mouse neurons [2]): pronounced increase | calcium spiking frequency, acute phase (in words) (primary mouse neurons [2]): acute suppression | plasma levels ([3]; human, in vivo): 3170 to 12670 nM

CO[P@](=O)(c1cc(C)cc(/C=C/C#N)c1)c1c(C(N)=O)[nH]c2ccc(Cl)cc12 [IDX899]
EC50 (HIV; aryl-phospho-indole): 1 nM

Cc1cc(/C=C/C#N)cc(C)c1Nc1ccnc(Nc2ccc(C#N)cc2)n1 [RPV, rilpivirine]
EC50 ([4]; read-out: A17 EC50 (nM)): 2.5 ± 1.9 nM | estimated TC10 (primary mouse neurons [1]): 600 to 930 nM | calcium spiking frequency, acute phase (in words) (primary mouse neurons [2]): acute suppression | proposed plasma target concentration (protein binding-adjusted EC90) (HIV): 0.0121 µg/mL | EC90 (HIV; read-out: proposed plasma target concentration (protein binding-adjusted EC90)): 33 nM | EC50 (HIV-1 IIIB virus; [10]): 0.35 ± 0.03 nM | concentration shown to inhibit hERG in vitro (hERG): 300 nM | EC50 [5]: 160 ± 60 nM | recorded CSF concentrations [3]: up to 2.9 ng/ml and ≤ 7.9 nM

Nc1nc(Nc2ccc(Cl)cc2)nn1S(=O)(=O)c1ccc2ccccc2c1 [compound 11626007, N^3-(4-chlorophenyl)-1-(2-naphthylsulfonyl)-1,2,4-triazole-3,5-diamine]
toxicity in MTS assay (in words) (TZM-bl cells): No observable toxicity | inhibition of A17 mutant (in words) ([4]; TZM-bl cells, early screening): No appreciable inhibition | TC50 (µM) Relative MAP-2 Area (primary mouse neurons [1]): 34 ± 46 µM | TC50 (µM) Relative MAP-2 intensity (primary mouse neurons [1]): 23 ± 18 µM | EC50 [5]: 280 ± 100 nM

N#Cc1ccc(Nc2nc(N)n(S(=O)(=O)c3cccc4cc(C#N)ccc34)n2)cc1 [compound 11726152, 5-[[5-amino-3-(4-cyanoanilino)-1,2,4-triazol-1-yl]sulfonyl]naphthalene-2-carbonitrile]
EC50 ([4]; read-out: A17 EC50 (nM)): 49 ± 7.8 nM | TC50 (µM) Relative MAP-2 Area (primary mouse neurons [1]): 1.2 ± 0.6 µM | TC50 (µM) Relative MAP-2 intensity (primary mouse neurons [1]): 1.0 ± 0.5 µM | Safety Index (primary mouse neurons [1]; TC10/(100*EC50), relative MAP-2 area): 1.6 | EC50 (HIV-1 IIIB virus; [10]): 0.35 ± 0.05 nM | EC50 [5]: 700 ± 220 nM

N#Cc1ccc2c(S(=O)(=O)n3nc(Nc4ccc(C#N)c(Cl)c4)nc3N)cccc2c1 [compound 11826116, 5-[[5-amino-3-(3-chloro-4-cyano-anilino)-1,2,4-triazol-1-yl]sulfonyl]naphthalene-2-carbonitrile]
EC50 ([4]; read-out: A17 EC50 (nM)): 25 ± 6.6 nM | EC50 (HIV-1 IIIB virus; [10]): 0.34 ± 0.04 nM

N#Cc1ccc(Nc2nc(N)n(S(=O)(=O)c3c(Cl)nc4sccn34)n2)cc1 [compound 11926331, 4-[[5-amino-1-(6-chloroimidazo[2,1-b]thiazol-5-yl)sulfonyl-1,2,4-triazol-3-yl]amino]-benzonitrile]
whole cell virus activity (in words) (HIV-1 IIIB virus; Table S1): excellent | RT activity (in words) ([5]; Table S1): excellent

N#Cc1ccc2c(S(=O)(=O)n3nc(Nc4ccc(C#N)c(C#N)c4)nc3N)cccc2c1 [compound 12126055, 4-[[5-amino-1-[(6-cyano-1-naphthyl)sulfonyl]-1,2,4-triazol-3-yl]amino]phthalonitrile]
CC50 at 48 h [6]: 28000 ± 66000 nM | EC50 ([4]; read-out: A17 EC50 (nM)): 49 ± 9.5 nM | TC50 (µM) Relative MAP-2 Area (primary mouse neurons [1]): 48 ± 86 µM | TC50 (µM) Relative MAP-2 intensity (primary mouse neurons [1]): 50 ± 140 µM | EC50 (HIV-1 IIIB virus; [10]): 0.21 ± 0.01 nM | EC50 [5]: 350 ± 130 nM

N#C/C=C/c1ccc2c(S(=O)(=O)n3nc(Nc4ccc(C#N)c(Cl)c4)nc3N)cccc2c1 [compound 12126065, 4-[[5-amino-1-[[6-[(E)-2-cyanovinyl]-1-naphthyl]sulfonyl]-1,2,4-triazol-3-yl]amino]-2-chloro-benzonitrile]
protein binding (in words) (Protein binding): high | solubility (in words) (Solubility): poor | activity against L100I/K103N mutant (in words) (L100I/K103N HIV mutant): not drastically mitigated; also recorded: retained activity | EC50 ([4]; read-out: A17 EC50 (nM)): 3.4 ± 1.1 nM | EC50 ([4]; read-out: EC50 against K103N/Y181C double mutant): 1.33 ± 0.16 nM | TC50 (µM) Relative MAP-2 Area (primary mouse neurons [1]): 100 ± 410 µM | TC50 (µM) Relative MAP-2 intensity (primary mouse neurons [1]): >10 µM | Estimated TC10 (µM) Relative MAP-2 Intensity (primary mouse neurons [1]; concentration of 10% loss of MAP-2): >10 µM | 50% toxicity concentration (TC50) (primary mouse neurons [1]; mouse neurons, as stated in abstract): > 100000 nM | neurotoxicity in mouse neurons (in words) (primary mouse neurons [1]; up to 10 µM): minimal neurotoxicity | metabolic stability (in words) [7]: good | acute toxicity (in words) (Balb/C male mice): no in vivo acute or subacute toxicity; also recorded: No visible signs of intoxication | efflux in Caco-2 cells (in words) (Caco-2 cells): no indication of efflux | EC50 (HIV-1 IIIB virus; Human immunodeficiency virus 1, IIIB, TZM, read-out: EC50 against wild-type HIV-1 in TZM cells): 0.24 nM | EC50 (HIV-1 IIIB virus; Human immunodeficiency virus 1, IIIB, TZM-bl, read-out: EC50 (TZM, WT)): 0.263 nM | EC50 (HIV-1 IIIB virus; [10]): 0.47 ± 0.05 nM | EC90 (HIV-1 IIIB virus; Human immunodeficiency virus 1, IIIB, TZM-bl, read-out: estimated EC90): 19 nM | metabolic stability (in words) [8]: good | activity against K103N mutant (in words) (K103N HIV mutant): retained activity | activity against Y181C mutant (in words) (Y181C HIV mutant): retained activity | EC50 [5]: 230 ± 70 nM | half-life ([9]; male, Balb/C, plasma, po, 250 mg/kg): 7.7 ± 1.57 h | in vivo brain penetration (in words) ([9]; in vivo): good | aspartate aminotransferase activity versus control (in words) (Balb/C mice; 250 mg/kg group only): reduced aspartate aminotransferase activity | subacute toxicity (in words) (Balb/C mice; 25 and 250 mg/kg daily): no in vivo acute or subacute toxicity

— publication PMC10269403 (Journal of medicinal chemistry, 2023)
